Results from PubChem BioAssay AID588487 (The Scripps Research Institute Molecular Screening Center, 2011).
Active and inactive are the calls of the source.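 The calls were made as follows: active = inhibition of at least 50% against any of four protein arginine deiminase enzymes; inactive = the rest.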

Assays:
Assay in all cases: PAD isozyme probe labeling blockade – biochemical, fluorescence, gel-based ABPP, HTS hits, orthogonal assay for PAD4 inhibitor project, late-stage follow-up (AID 588487)
[1] = target: Protein-arginine deiminase type-1 (Homo sapiens) (UniProt Q9ULC6); conditions: recombinant PAD1-4, gel-based ABPP, RFA probe fluorescence; PAD1; at 10 µM; hits give high values
Chain of Protein-arginine deiminase type-1 (Homo sapiens) (Q9ULC6 whole entry, looked up): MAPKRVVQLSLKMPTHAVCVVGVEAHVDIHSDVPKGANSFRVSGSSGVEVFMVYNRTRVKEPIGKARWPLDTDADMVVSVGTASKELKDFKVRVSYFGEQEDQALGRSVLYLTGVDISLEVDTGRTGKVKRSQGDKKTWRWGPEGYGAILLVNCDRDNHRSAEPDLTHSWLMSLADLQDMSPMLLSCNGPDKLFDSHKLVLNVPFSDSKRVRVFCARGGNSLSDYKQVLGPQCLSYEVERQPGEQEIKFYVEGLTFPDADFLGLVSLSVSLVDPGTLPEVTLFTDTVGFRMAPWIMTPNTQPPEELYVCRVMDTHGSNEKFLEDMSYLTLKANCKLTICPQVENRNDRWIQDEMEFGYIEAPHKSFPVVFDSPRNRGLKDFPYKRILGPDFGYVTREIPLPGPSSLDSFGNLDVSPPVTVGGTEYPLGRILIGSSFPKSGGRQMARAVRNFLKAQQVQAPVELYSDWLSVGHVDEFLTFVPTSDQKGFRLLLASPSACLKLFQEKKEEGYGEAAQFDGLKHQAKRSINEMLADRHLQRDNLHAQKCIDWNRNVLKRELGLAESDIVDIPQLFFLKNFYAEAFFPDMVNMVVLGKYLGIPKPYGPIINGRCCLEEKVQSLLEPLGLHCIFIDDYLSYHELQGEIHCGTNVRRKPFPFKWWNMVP
Summary of the method: (§1)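 System: Recombinant PAD1, PAD2, PAD3 or PAD4 | Input: PAD enzyme 10 µM | Probe or stimulus: RFA fluorescent probe at 1 µM | Compound: One 10 µM dose per compound | Schedule: 15 min compound pre-incubation plus 30 min probe step, 37 °C | Detection: in-gel fluorescence scan of probe-labeled PAD band after SDS-PAGE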

[2] = target: Protein-arginine deiminase type-2 (Homo sapiens) (UniProt Q9Y2J8); conditions: recombinant PAD1-4, gel-based ABPP, RFA probe fluorescence; PAD2; at 10 µM; hits give high values
Chain of Protein-arginine deiminase type-2 (Homo sapiens) (Q9Y2J8 whole entry, looked up): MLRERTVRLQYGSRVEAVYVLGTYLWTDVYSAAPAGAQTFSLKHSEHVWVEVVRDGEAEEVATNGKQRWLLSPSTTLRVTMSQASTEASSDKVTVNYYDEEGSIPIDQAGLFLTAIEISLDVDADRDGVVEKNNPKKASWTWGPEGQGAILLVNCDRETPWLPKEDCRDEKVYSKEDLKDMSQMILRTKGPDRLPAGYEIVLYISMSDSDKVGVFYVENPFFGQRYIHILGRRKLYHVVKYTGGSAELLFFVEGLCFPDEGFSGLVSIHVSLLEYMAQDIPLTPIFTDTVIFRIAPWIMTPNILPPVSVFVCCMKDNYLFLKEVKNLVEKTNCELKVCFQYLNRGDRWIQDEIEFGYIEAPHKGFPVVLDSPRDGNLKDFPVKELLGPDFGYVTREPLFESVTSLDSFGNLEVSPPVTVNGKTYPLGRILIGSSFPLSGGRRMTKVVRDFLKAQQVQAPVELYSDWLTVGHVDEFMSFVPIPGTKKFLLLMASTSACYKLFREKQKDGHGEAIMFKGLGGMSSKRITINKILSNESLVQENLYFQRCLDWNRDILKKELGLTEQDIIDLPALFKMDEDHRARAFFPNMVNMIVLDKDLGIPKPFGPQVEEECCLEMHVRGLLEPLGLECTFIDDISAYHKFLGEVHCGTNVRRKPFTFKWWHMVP
Summary of the method: as §1

[3] = target: Protein-arginine deiminase type-3 (Homo sapiens) (UniProt Q9ULW8); conditions: recombinant PAD1-4, gel-based ABPP, RFA probe fluorescence; PAD3; at 10 µM; hits give high values
Chain of Protein-arginine deiminase type-3 (Homo sapiens) (Q9ULW8 whole entry, looked up): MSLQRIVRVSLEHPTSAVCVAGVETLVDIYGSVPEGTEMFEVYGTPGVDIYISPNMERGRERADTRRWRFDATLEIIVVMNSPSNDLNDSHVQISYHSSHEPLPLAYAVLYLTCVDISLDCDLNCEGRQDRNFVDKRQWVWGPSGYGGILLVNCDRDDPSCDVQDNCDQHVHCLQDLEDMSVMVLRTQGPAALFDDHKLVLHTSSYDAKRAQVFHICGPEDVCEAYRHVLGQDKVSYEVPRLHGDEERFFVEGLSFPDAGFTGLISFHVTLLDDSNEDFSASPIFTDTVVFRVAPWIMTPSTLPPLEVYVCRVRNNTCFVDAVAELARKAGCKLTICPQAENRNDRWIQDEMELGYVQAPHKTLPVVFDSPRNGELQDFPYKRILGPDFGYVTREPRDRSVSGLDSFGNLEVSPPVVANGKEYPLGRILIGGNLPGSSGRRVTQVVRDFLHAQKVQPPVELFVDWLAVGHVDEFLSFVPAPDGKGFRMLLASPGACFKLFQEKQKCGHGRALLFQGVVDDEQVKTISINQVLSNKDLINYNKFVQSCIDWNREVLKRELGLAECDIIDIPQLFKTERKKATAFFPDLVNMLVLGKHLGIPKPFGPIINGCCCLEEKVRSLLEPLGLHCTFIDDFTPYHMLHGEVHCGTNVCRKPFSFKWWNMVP
Summary of the method: as §1

[4] = target: Protein-arginine deiminase type-4 (Homo sapiens) (UniProt Q9UM07); conditions: recombinant PAD1-4, gel-based ABPP, RFA probe fluorescence; PAD4; at 10 µM; hits give high values
Chain of Protein-arginine deiminase type-4 (Homo sapiens) (Q9UM07 whole entry, looked up): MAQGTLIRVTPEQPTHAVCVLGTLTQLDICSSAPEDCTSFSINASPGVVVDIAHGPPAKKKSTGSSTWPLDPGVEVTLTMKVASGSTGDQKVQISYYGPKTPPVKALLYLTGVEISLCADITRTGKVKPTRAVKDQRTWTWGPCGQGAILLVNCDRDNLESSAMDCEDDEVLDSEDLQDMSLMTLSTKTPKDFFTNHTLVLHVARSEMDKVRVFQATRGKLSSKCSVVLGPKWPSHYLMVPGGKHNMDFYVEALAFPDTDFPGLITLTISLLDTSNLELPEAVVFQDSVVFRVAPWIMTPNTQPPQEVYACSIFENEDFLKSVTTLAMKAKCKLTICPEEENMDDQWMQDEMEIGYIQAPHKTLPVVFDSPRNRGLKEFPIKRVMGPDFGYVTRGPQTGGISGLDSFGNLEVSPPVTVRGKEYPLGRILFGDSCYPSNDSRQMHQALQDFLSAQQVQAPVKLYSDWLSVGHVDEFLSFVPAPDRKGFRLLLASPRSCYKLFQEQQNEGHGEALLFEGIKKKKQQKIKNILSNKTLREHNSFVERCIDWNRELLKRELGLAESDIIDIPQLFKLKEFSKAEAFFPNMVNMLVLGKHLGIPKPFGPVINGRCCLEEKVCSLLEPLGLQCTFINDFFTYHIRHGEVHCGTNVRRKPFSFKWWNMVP
Summary of the method: as §1

Structure (SMILES)	inhibition [1]	inhibition [2]	inhibition [3]	inhibition [4]
COc1cccc(/C=C2/CN(C)CC3=C2OC(N)=C(C#N)C3c2cccc(OC)c2)c1 (configuration not stated)	-47% (inactive)	92%	48% (inactive)	-5% (inactive)
Cc1nn(-c2cccc(Cl)c2)c2c1C(c1cccnc1)C(C#N)=C(N)O2 (configuration not stated)	74%	28% (inactive)	-34% (inactive)	53%
S=C(NCc1ccco1)Nc1cccc(Cl)c1	46% (inactive)	25% (inactive)	43% (inactive)	1% (inactive)
CCOc1ccccc1C(=O)NCC(=O)NCCCc1ccccc1	-8% (inactive)	26% (inactive)	11% (inactive)	31% (inactive)
COCc1cc(C)nc(SCC(=O)Nc2ccc3c(c2)n(C)c(=O)n3C)c1C#N	15% (inactive)	31% (inactive)	-43% (inactive)	38% (inactive)
O=C1CC(c2cccnc2)=NN1c1ccccc1	37% (inactive)	34% (inactive)	34% (inactive)	4% (inactive)
COc1cccc(C2=CC(c3ccc(OC)c(OC)c3)NC(=S)N2)c1 (configuration not stated)	-9% (inactive)	14% (inactive)	-3% (inactive)	-9% (inactive)
COc1ccc(-c2noc3c2-c2nc(-c4ccc(Br)cc4)sc2CC3)cc1	33% (inactive)	32% (inactive)	-23% (inactive)	47% (inactive)
CC(=O)Nc1c2c3c(cccc3n(C)c1=O)C(=O)c1ccccc1-2	-5% (inactive)	37% (inactive)	32% (inactive)	28% (inactive)
O=C(O)CCC(=O)c1ccc(-c2ccccc2)cc1	16% (inactive)	-45% (inactive)	24% (inactive)	-51% (inactive)
COc1ccc(CCNC(=O)COC(=O)c2ccc(C)s2)cc1	-2% (inactive)	40% (inactive)	-38% (inactive)	72%
O=C(O)c1ccc(S(=O)(=O)c2ccc3c(c2)C(=O)N(c2ccc(O)cc2)C3=O)cc1	18% (inactive)	32% (inactive)	34% (inactive)	-3% (inactive)
O=c1cc(-c2ccc(F)cc2)[nH][nH]1	33% (inactive)	28% (inactive)	1% (inactive)	37% (inactive)
